Here are results for four compounds from ChEMBL document CHEMBL1833842, “1,3-Dihydro-2H-indol-2-ones derivatives: design, synthesis, in vitro antibacterial, antifungal and antitubercular study” (2011).

In assay [1] the test system is Mycobacterium tuberculosis. The assay can be described thus: Antituberculosis activity against 5 x 10^4 bacilli per tube Mycobacterium tuberculosis H37Rv assessed as growth inhibition at 0.20 ug/mL incubated for 24 hrs measured after 28 days. The format is functional. Particulars: read-out: GI. The gist of the method:
(§1)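 Conventional Lowenstein-Jensen method. Compound dilutions were made from a DMSO stock and added to liquid L-J medium, which was sterilized by inspissation. Tubes were incubated 24 h at 37 °C, then streaked with H37Rv (5 × 10⁴ bacilli per tube) harvested into 0.85% saline. Growth was checked at 12, 22 and 28 days at 37 °C against medium-only controls. MIC was the concentration giving no colonies or <20 colonies.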

For assay [2], the system named is Mycobacterium tuberculosis. Put plainly: Antituberculosis activity against 5 x 10^4 inoculum per tube Mycobacterium tuberculosis H37Rv after 24 hrs by Lowenstein-Jensen method. The format is functional. The gist of the method: as §1
The subject of a further assay is Escherichia coli. The assay can be described thus: Antibacterial activity against 10^8 CFU/mL Escherichia coli MTCC 443 by broth microdilution method. The assay is classed as functional. The gist of the method: (§2)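 MTCC bacterial strains from IMTECH Chandigarh were grown in Mueller-Hinton broth, which was also used to dilute the compounds. Inoculum was turbidity-adjusted to 10⁸ CFU/mL, and DMSO served as diluent. Compounds from a 2000 stock were screened first at 500, 250 and 125; actives were retested in a second dilution series. Tubes were incubated overnight at 37 °C, and MIC was the lowest concentration with no visible growth. Clear tubes were subcultured overnight at 37 °C to tell bacteriostatic from bactericidal.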
(In general: Broth dilution looks for growth in wells or tubes with falling amounts of substance.)

In a further assay the test system is Salmonella typhi. Put plainly: Antibacterial activity against 10^8 CFU/mL Salmonella typhi MTCC 98 by broth microdilution method. The assay is classed as functional, Salmonella enterica subsp. enterica serovar Typhi. Particulars: Salmonella enterica. The gist of the method: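 Broth microdilution in Mueller-Hinton broth with MTCC strains, inoculum adjusted by turbidity to 10⁸ CFU/mL. Compounds were diluted from DMSO. Primary screen used 500, 250 and 125 concentrations, and actives were serially diluted further. Tubes were incubated overnight at 37 °C. MIC was the lowest concentration with no visible growth. Clear tubes were subcultured overnight at 37 °C to judge bacteriostatic versus bactericidal.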

Assay [3] has as its system Mycobacterium tuberculosis. Put plainly: Antituberculosis activity against 5 x 10^4 bacilli per tube Mycobacterium tuberculosis H37Rv assessed as growth inhibition at 50 ug/mL incubated for 24 hrs measured after 28 days. The format is functional. Particulars: read-out: GI. The gist of the method:
as §1

In the next assay the test system is Bacillus subtilis. Put plainly: Antibacterial activity against 10^8 CFU/mL Bacillus subtilis MTCC 441 by broth microdilution method. The format is functional. The gist of the method: as §2
A further assay relates to Aspergillus clavatus. Put plainly: Antifungal activity against 10^8 CFU/mL Aspergillus clavatus MTCC 1323 by broth microdilution method. The assay is classed as functional. Put shortly: (§3)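 Fungal MTCC cultures came from IMTECH Chandigarh. Mueller-Hinton broth served as growth and dilution medium, with DMSO as diluent. Inoculum was set to 10⁸ CFU/mL by turbidity. Serial dilutions from a 2000 stock gave a primary screen at 500, 250 and 125, followed by a secondary dilution series for actives. MIC was the lowest concentration inhibiting growth.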

For a further assay, the system named is Aspergillus niger. The assay can be described thus: Antifungal activity against 10^8 CFU/mL Aspergillus niger MTCC 282 by broth microdilution method. The assay is classed as functional. The gist of the method:
as §3

In a further assay the test system is Staphylococcus aureus. The assay can be described thus: Antibacterial activity against 10^8 CFU/mL Staphylococcus aureus MTCC 96 by broth microdilution method. The format is functional. The gist of the method:
as §2

For another assay, the system named is Candida albicans. The assay can be described thus: Antifungal activity against 10^8 CFU/mL Candida albicans MTCC 227 by broth microdilution method. The format is functional. The gist of the method:
as §3

The next assay deals with Pseudomonas aeruginosa. Put plainly: Antibacterial activity against 10^8 CFU/mL Pseudomonas aeruginosa MTCC 1688 by broth microdilution method. The assay is classed as functional. Put shortly: as §2
In another assay the test system is Streptococcus pyogenes. Put plainly: Antibacterial activity against 10^8 CFU/mL Streptococcus pyogenes MTCC 442 by broth microdilution method. The format is functional. Put shortly: as §2
In another assay the test system is Klebsiella pneumoniae. Put plainly: Antibacterial activity against 10^8 CFU/mL Klebsiella pneumoniae MTCC 109 by broth microdilution method. The assay is classed as functional. The gist of the method: as §2
The test system of assay [4] is Mycobacterium tuberculosis. Put plainly: Antituberculosis activity against 5 x 10^4 bacilli per tube Mycobacterium tuberculosis H37Rv assessed as growth inhibition at 40 ug/mL incubated for 24 hrs measured after 28 days. The format is functional. Particulars: read-out: GI. Put shortly:
as §1

In assay [5] the test system is Mycobacterium tuberculosis. The assay can be described thus: Antituberculosis activity against 5 x 10^4 bacilli per tube Mycobacterium tuberculosis H37Rv assessed as growth inhibition at 100 ug/mL incubated for 24 hrs measured after 28 days. The assay is classed as functional. Particulars: read-out: GI. Put shortly:
as §1

In brackets after ≈: the same amount, converted by molar mass. Some results are limits rather than exact numbers.

Turning to `NNC(=O)c1ccncc1` [ISONIAZID], in assay [1], the inhibition of growth at 0.2 µg/mL worked out at 99%. Besides, the MIC (in general, the least concentration at which growth counts as inhibited) in assay [2] was 0.2 µg/mL (≈ 1.46 µM).
Take `CC1=C(c2nnc(/N=C3\C(=O)Nc4ccc(F)cc43)s2)C(c2ccccc2)NC(=O)N1` (stereo not drawn): the MIC99 (as a rule, the lowest concentration that inhibits either 99% of growth or 99% of the strains tested, depending on the study) in the assay on Escherichia coli stood at 100 µg/mL (≈ 230 µM); in the assay on Salmonella typhi it was 100 µg/mL (≈ 230 µM); against Bacillus subtilis, 100 µg/mL (≈ 230 µM); against Staphylococcus aureus, 62.5 µg/mL (≈ 144 µM); in the assay on Pseudomonas aeruginosa, 62.5 µg/mL (≈ 144 µM); in the assay on Streptococcus pyogenes it was 100 µg/mL (≈ 230 µM). This compound registered an MIC99 against Klebsiella pneumoniae of 100 µg/mL (≈ 230 µM). Also, in assay [3], the inhibition of growth at 50 µg/mL worked out at 99%. The MIC in the assay on Aspergillus clavatus came to 200 µg/mL (≈ 460 µM); in the assay on Aspergillus niger, 100 µg/mL (≈ 230 µM); in the assay on Candida albicans, 100 µg/mL (≈ 230 µM); in [2] it was 50 µg/mL (≈ 115 µM).
With `CO[C@H]1/C=C/O[C@@]2(C)Oc3c(C)c(O)c4c(O)c(c(/C=N/N5CCN(C)CC5)c(O)c4c3C2=O)NC(=O)/C(C)=C\C=C\[C@H](C)[C@H](O)[C@@H](C)[C@@H](O)[C@@H](C)[C@H](OC(C)=O)[C@@H]1C` [RIFAMPIN], in [4], the inhibition of growth at 40 µg/mL stood at 98%. In assay [2], this compound came in with an MIC of 40 µg/mL (≈ 48.6 µM).
On to `CC1=C(c2nnc(/N=C3\C(=O)Nc4ccc(Cl)cc43)s2)C(c2ccccc2)NC(=O)N1` (stereo not drawn), for which the MIC99 in the assay with Escherichia coli came to 100 µg/mL (≈ 222 µM); with Salmonella typhi it was 200 µg/mL (≈ 444 µM); in the assay with Bacillus subtilis, 200 µg/mL (≈ 444 µM); with Staphylococcus aureus, 200 µg/mL (≈ 444 µM); in the assay on Pseudomonas aeruginosa it was 200 µg/mL (≈ 444 µM); in the assay with Streptococcus pyogenes, 200 µg/mL (≈ 444 µM). Further, the MIC99 against Klebsiella pneumoniae came out at 200 µg/mL (≈ 444 µM). Besides, the inhibition of growth at 100 µg/mL in assay [5] stood at 98%. Moreover, the MIC in the assay on Aspergillus clavatus is 500 µg/mL (≈ 1110 µM); with Aspergillus niger, 500 µg/mL (≈ 1110 µM); in the assay with Candida albicans, above 1000 µg/mL; in assay [2] it was 100 µg/mL (≈ 222 µM).
